An excerpt weighted towards active compounds, which were near 0.77% of everything screened.
ABCB1 block = blocks JC-1 efflux by human ABCB1 transporter | 190,000 compounds, 0.067% hits | P08183 | inhibition, % at 6.6 µM | CCRF-Adr cells, flow cytometry | AID 1326; in the data active = inhibition above about 40%;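 also: 0% = vehicle and 100% = reference inhibitor; higher value means more JC-1 retained so stronger ABCB1 efflux block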
PERK inhibitor = blocks human PERK kinase | Q9NZJ5 | CHO PERK-DD fusion, SEAP luminescence translation reporter | inhibition, % at 5.6 µM | 220,000 compounds, 0.17% hits | AID 1416;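 active = inhibition above the mean inhibition of all tested compounds plus 3 SD, set separately per screening campaign, cut at about 2.9% in these data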;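 also: PERK kinase domain activated by AP20187 dimerizer at 100 nM; 0% = DMSO with dimerizer and 100% = rapamycin at 8.4 µM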
Furin inh = inhibitors of human furin. inhibition, % at 20 µM or 30 µM. AID 463115. 220,000 compounds, 0.061% hits. P09958. purified furin, fluorogenic substrate cleavage; in the data active = inhibition above about 25%
ABCG2 inh = inhibitors of human ABCG2 transporter, ABCB1 counter-screen; Q9UNQ0; IgMXP3 cells, JC-1 efflux, flow cytometry; inhibition, % at 6.6 µM; 190,000 compounds, 0.1% hits;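 active = inhibition above 80%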;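 also: 0% = DMSO and 100% = nicardipine control wells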
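Measure – % inhibition of efflux relative to nicardipine and DMSO · Test system – ABCG2 IgMXP3 and barcoded ABCB1 CCRF-Adr cell mix · Control set – nicardipine as high control, DMSO as low control · Compound – one concentration, 6.6 µM final · Signal – flow cytometry of retained JC-1 fluorescence · Timing – 10 min exposure at 25 °C with rotation, no wash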
Efa HMGR inh = inhibitors of class II HMG-CoA reductase from Enterococcus faecalis; inhibition, % at 10 µM; purified E. faecalis HMGR, NADPH absorbance 340 nm kinetic; 190,000 compounds, 0.41% hits; AID 1066;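 active = inhibition above a set limit, the median over all tested compounds plus 3 SD, cut at about 9.5% in these data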;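 also: enzyme runs in reverse so mevalonate oxidation gives rising NADPH absorbance; 0% = complete reaction with DMSO and 100% = background rate lacking mevalonate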
Rad51 HR inh = Rad51 (human) homologous recombination inhibition. Q06609. hRad51 DNA strand exchange, fluorescence dequenching. inhibition, % at 10 µM. 200,000 compounds, 0.085% hits. AID 1385;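 active = inhibition above 40% at the single screening dose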;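 also: 0% = DMSO control wells and 100% = blanks with heterologous ssDNA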
Target sequence (Q06609 whole entry, looked up): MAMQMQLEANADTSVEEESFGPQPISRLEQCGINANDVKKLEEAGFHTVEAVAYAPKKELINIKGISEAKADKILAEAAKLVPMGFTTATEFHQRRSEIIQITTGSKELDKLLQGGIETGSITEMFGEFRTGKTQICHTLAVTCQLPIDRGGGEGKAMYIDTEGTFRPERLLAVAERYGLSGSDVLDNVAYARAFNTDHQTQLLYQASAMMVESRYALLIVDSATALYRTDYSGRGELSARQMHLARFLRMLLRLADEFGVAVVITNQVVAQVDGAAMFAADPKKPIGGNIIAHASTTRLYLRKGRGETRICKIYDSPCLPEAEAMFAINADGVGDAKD
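material = hRad51 filaments on single-stranded DNA | timing = filaments 15 min 37 °C, then compound 30 min | signal = FRET fluorescence dequenching, excitation 485 nm, emission 520 nm | benchmarks = control wells and blank wells on each plate | evaluation = percent inhibition relative to plate controls and blanks | compound = 10 µM final, single point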
The depositor's hits bear a star; i = inactive; · = no result given.

SMILES	ABCB1 block	PERK inhibitor	Furin inh	ABCG2 inh	Efa HMGR inh	Rad51 HR inh
Cc1nc2ccccc2n1CC(O)COc1ccccc1Cl (stereo not given)	0	0	-31	3	11*	-2
CN(C)C(=O)C1CCC(=O)N1Cc1cccs1 (stereo not given)	0	1	-8	0	-5	23
N#CC1=C(N)OC2=C(CCc3ccccc32)C1c1ccccc1 (stereo not given)	1	0	-3	4	1	3
Cc1ccccc1C(=O)c1cccn1CC(=O)NCc1ccco1	0	0	-16	0	0	4
COc1ccc(CC(=O)Nc2nc(-c3cc(OC)ccc3OC)cs2)cc1	0	0	-20	1	4	6
CCOC(=O)NC(=O)C(=CNc1ccc(C)cc1)C(=O)NC(=O)OCC	0	0	-5	-4	-1	·
O=C(O)CCCN1C(=O)/C(=C\c2ccco2)SC1=S	0	1	-19	3	12*	2
Cc1nc2ccc(S(=O)(=O)NCC(=O)N3CCCC(C)C3)cc2s1 (stereo not given)	0	0	-18	14	3	4
CCc1cccc2c(C#N)cn(CC(=O)NCc3ccco3)c12	1	1	-6	10	3	-7
COc1ccc(S(=O)(=O)NCC2CCC(C(=O)NCC(OC)OC)CC2)cc1 (stereo not given)	0	3.2*	-24	1	-2	·
CC1(C)CNC(=O)c2sc(NC(=O)c3ccccc3)nc2C1	0	0	-13	0	14*	2
COc1ccc(NS(=O)(=O)c2cc(NC(=O)c3nc4nc(C)cc(C)n4n3)ccc2C)cc1	0	0	-16	4	-9	4
CCOc1ccc(OCC)c(NC(=O)CN2CCN(c3cccc(C)c3C)CC2)c1	5	0	-10	95*	-1	2
COc1cc(S(=O)(=O)Nc2ncccc2C)c(OC)cc1Cl	0	1	28*	1	2	-1
Cc1nc2ccccc2c(=O)n1/N=C/c1ccccn1	1	3.0*	-20	8	0	10
O=C1/C(=C/c2cccs2)Sc2ccccc21	0	0	-5	-2	11*	-16
CC(C)n1nnnc1-c1cc(Cl)cc(Cl)c1	2	3.5*	-13	10	-1	2
CCCNC(=O)COC(=O)CCC(=O)c1ccc(F)cc1	1	1	-6	1	-5	1
C[C@@H]1CCC[C@]2(O[C@@H](CCO)C[C@@H](O)[C@@H]2O)O1	·	·	·	·	·	-6
CC1(C)CSC(=S)N1S(=O)(=O)c1ccccc1	0	2	-11	3	-4	2
CCOC(=O)c1c(NC(=O)COC(=O)c2c(C)noc2C)sc2c1CCC2	-1	1	-13	0	-1	2
Fc1ccc(C2=NN(c3ccccc3)C(c3ccco3)C2)cc1 (stereo not given)	0	1	-71	1	13*	7
Cc1ccc(-c2nc(CN(C)Cc3ccc4nccnc4c3)c(C)o2)s1	1	1	-19	4	-6	·
CCOc1cc(C(=S)N2CCOCC2)ccc1OS(=O)(=O)c1ccccc1[N+](=O)[O-]	3	-1	-11	16	1	·
CC(=O)Nc1cc(-c2ccccc2)ccc1O	1	0	-30	6	-9	0
SMILES	ABCB1 block	PERK inhibitor	Furin inh	ABCG2 inh	Efa HMGR inh	Rad51 HR inh
CCOc1ccc(OCC)c(NC(=O)C2CCN(c3ncccn3)CC2)c1	0	0	-3	36	1	42*
COC(=O)c1c(N2C(=O)[C@H]3[C@@H](C2=O)[C@]2(C(=O)Nc4c2ccc(C)c4C)N2CCC[C@@H]32)sc(C)c1C	7	1	1	9	-3	41*
S=c1nc(-c2ccc(Br)cc2)[nH]c2ccccc12	·	3.0*	-16	·	·	16
CCC1Oc2ccccc2N(CC(=O)NCc2ccco2)C1=O (stereo not given)	0	1	-33	2	41*	0
COc1ccccc1NC(=O)CSc1nc(O)cc(=O)[nH]1	0	1	-5	0	0	6
O=C(c1ccc(F)cc1)N1CCN(C2CCC(c3ccccc3)CC2)CC1 (stereo not given)	1	0	-25	0	-2	-4
COc1cccc(CC(=O)Nc2nc(-c3cc(OC)ccc3OC)cs2)c1	2	-1	-5	8	12*	-7
Cc1c(C#N)c(NC(=O)CCl)n(Cc2ccccc2)c1C	0	1	-34	1	0	1
COc1cccc2c1C(=O)c1c(O)c3c(c(O)c1C2=O)C[C@@](O)(C(=O)CO)C[C@@H]3O[C@H]1C[C@H](N)[C@H](O)[C@H](C)O1	·	-1	5	·	-6	66*
Cc1ccc(C)c(N=Cc2ccc(-c3ccc([N+](=O)[O-])cc3)o2)c1	0	0	-25	-1	16*	-3
Cc1ccc(Cl)c(OCC(=O)OCC(=O)NC2CCCc3ccccc32)c1 (stereo not given)	1	0	-18	5	13*	0
Cc1cc(-c2ccccc2)nc(N(C)NC(=O)c2c(F)cccc2F)c1S(C)(=O)=O	2	-2	-25	18	-1	9
CCCCOc1ccc(-c2nnn(CC(=O)NCc3ccco3)n2)cc1	0	0	-11	25	-1	5
COc1ccc(OC)c(Cc2nnc(CCC(=O)NCc3ccc(C)s3)o2)c1	1	3.3*	-30	2	-5	-1
CCOc1ccc(CNCCc2ccc(S(N)(=O)=O)cc2)cc1	0	2	-2	0	-11	-7
c1ccc(-c2nnsc2-c2nc3ccccc3[nH]2)cc1	0	0	-23	1	12*	-1
O=C(c1ccc(F)cc1)N1CCCC(c2ccccc2)C1 (stereo not given)	1	0	-29	2	13*	3
CCOC(=O)Cn1c(=O)c2c(nc(N3CCCCC3)n2Cc2ccccc2)n(C)c1=O	6	-1	-16	28	-2	44*
Cc1cc(C=O)c2c(c1)C=CC1(Oc3ccccc3C(=O)N1C)O2 (stereo not given)	1	-1	-14	2	19*	·
COC(=O)c1[nH]c2cc(OC)ccc2c1NC(=O)CCN1CCCC(C)(C)C1	-1	-1	-23	13	-1	4
Cc1cccc(C(=O)N2CCC(=O)N(C(COCc3ccccc3)Cc3ccccc3)CC2)c1 (stereo not given)	2	-1	-18	0	15*	-9

Screening data deposited in PubChem by several laboratories.
